Reference: PMC2882023 (The Journal of neuroscience : the official journal of the …, 2010)
Where a name gives a salt, the structure may show the parent alone. Read-outs that look alike come from different tables or passages of the source.

Tests used:
[1] = system: micturition reflex contractions; assay type: in vivo, Sprague-Dawley rats; conditions: i.t.; for intercontraction interval (ICI): anaesthetized rats, mean ± SEM; for intercontraction interval (ICI), extent of prolongation over the dose range: across the doses tested
Procedure, shortened: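 Urethane-anaesthetised (1.2 g/kg i.p.) adult female rats, 200–280 g, with an intrathecal catheter tip at L1 placed ≥1 d earlier. Ureters and urethral orifice ligated. Bladder saline-infused at 100 μl/min to micturition threshold, then 3–5 μl/min. After ≥10 min stable baseline, vehicle (saline or 5% DMSO/saline), then escalating i.t. doses (10 μl + 10 μl saline flush, ≥8 min apart). ICI from intravesical pressure; n = 5–15; repeated-measures ANOVA/Bonferroni.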

P2X3 = conditions: ref Gever et al., 2006; Carter et al., 2009; cited from earlier work
P2X1 = conditions: ref Gever et al., 2006; Carter et al., 2009; cited from earlier work
P2X2/3 = conditions: ref Gever et al., 2006; Carter et al., 2009; cited from earlier work
[2] = system: 75 receptors, channels, enzymes, and transporters; assay: Cerep screen of 75 receptors, channels, enzymes and transporters; assay type: binding; conditions: 10 μM, 75 targets
hP2X2/3 = target: T1, hP2X2/3 (Homo sapiens, UniProt P56373+Q9UBL9); assay type: cell-based; conditions: αβmeATP or ATP-evoked calcium flux, 1321N1 cells, n = 15
T1 sequence (Q9UBL9 1-471): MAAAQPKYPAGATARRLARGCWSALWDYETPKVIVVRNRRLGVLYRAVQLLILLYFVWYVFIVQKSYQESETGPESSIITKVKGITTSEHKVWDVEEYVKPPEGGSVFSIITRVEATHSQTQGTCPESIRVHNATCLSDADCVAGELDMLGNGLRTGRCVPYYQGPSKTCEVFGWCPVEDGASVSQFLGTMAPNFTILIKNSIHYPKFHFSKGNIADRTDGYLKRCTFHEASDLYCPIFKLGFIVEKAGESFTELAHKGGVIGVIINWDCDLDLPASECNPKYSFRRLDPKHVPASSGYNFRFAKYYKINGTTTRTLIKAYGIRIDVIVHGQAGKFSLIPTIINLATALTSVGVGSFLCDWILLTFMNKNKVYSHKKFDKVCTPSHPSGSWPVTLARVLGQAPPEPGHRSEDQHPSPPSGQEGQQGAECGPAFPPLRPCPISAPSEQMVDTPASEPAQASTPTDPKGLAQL
T1 sequence (P56373 1-397): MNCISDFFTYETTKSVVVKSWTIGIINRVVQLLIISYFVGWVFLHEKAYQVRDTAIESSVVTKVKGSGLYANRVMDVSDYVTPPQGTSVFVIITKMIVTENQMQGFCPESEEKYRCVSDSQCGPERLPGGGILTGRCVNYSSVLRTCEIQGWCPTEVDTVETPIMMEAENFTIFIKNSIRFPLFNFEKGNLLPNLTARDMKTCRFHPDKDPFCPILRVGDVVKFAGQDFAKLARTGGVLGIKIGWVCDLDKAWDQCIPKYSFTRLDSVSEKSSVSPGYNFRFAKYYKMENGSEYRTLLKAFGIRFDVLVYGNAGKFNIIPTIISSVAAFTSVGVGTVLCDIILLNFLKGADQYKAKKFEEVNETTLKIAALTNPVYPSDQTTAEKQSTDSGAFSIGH
Procedure, shortened: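 Cytosolic calcium flux was read in Fluo-3-loaded 1321N1 astrocytoma cells transfected with cloned human P2X2/3 receptors. Flux was evoked by αβmeATP or ATP, at an agonist level set per receptor subtype, with test compound present. Inhibition was expressed as pIC50 ± SEM from 15 determinations.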

other P2X receptors = assay: calcium flux selectivity over other P2X receptors; assay type: cell-based; conditions: up to a concentration of 10 μM
Procedure, shortened: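 Off-target P2X subtypes were tested in Fluo-3-loaded CHOK1 cells (recombinant human P2X1, human P2X4, rat P2X5 or human P2X7) and 1321N1 astrocytoma cells (cloned human P2X2). Intracellular calcium flux was evoked by αβmeATP or ATP, at a level varied by subtype, with test compound present. pIC50 was derived with n = 3 per receptor.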

[3] = system: pERK-positive cells in L6 spinal cord; assay: spinal ERK activation; assay type: in vivo, Sprague-Dawley rats; conditions: 300 nmol, i.t., 10 min before 1% acetic acid intravesically; n = 4
Procedure, shortened: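 Separate experiment in urethane-anaesthetised bladder-cannulated female rats: ≥1 h post-cannulation, i.t. test compound (300 nmol) or 5% DMSO; 10 min later, 700 μl 1% acetic acid intravesically for 2 min (sham: vehicle, no acid, 12 min). Perfusion-fixed (4% paraformaldehyde/picric acid); 20 μm L6 cryosections. Anti-phospho-p44/42 (Thr202/Tyr204) staining with tyramide amplification and FITC. Four rats/group, three sections each, blind counting; one-way ANOVA/Tukey.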

more than 100 kinases = assay: Ambit kinase screen; assay type: binding; conditions: 10 μM
[4] = ref Wu et al. 2004; cited from earlier work

Row | Compound | intercontraction interval (ICI) ([1]; 1 nmol) [min] | intercontraction interval (ICI), extent of prolongation over the dose range [1] | pIC50 at P2X3 (P2X3) | intercontraction interval (ICI) ([1]; 10 nmol) [min] | pIC50 at P2X2/3 (P2X2/3) | further results
1 | Nc1ncnc2c1ncn2[C@@H]1O[C@H](COP(=O)(O)CP(=O)(O)OP(=O)(O)O)[C@@H](O)[C@H]1O [αβmeATP, α,β-methylene-ATP] | 8.45 ± 2.48 | up to 10 min | – | – | – | lowest significant dose for prolonging the ICI [1]: 1 nmol
2 | Nc1ncnc2c1ncn2[C@@H]1O[C@H](COP(=O)(O)OP(=O)(O)OP(=O)(O)O)[C@H]2OC3(O[C@H]21)C([N+](=O)[O-])=CC(=[N+]([O-])[O-])C=C3[N+](=O)[O-] (some centres unmarked) [TNP-ATP, 2′,3′-O-(2,4,6-trinitrophenyl) adenosine 5′-triphosphate monolithium trisodium salt] | 4.64 ± 1.30 | – | 9 | 4.28 ± 1.21 | 8.4 | pIC50 at P2X1 (P2X1): 8.22
3 | C#Cc1cc(Oc2cnc(N)nc2N)c(C(C)C)cc1OC [AF-792] | – | – | – | – | – | inhibition of radioligand binding or function [2]: little or no inhibition; pIC50 ± SEM (hP2X2/3): 7.94 ± 0.08; inhibition at other P2X receptors (other P2X receptors): no inhibition; number of pERK-positive cells in L6 spinal cord segment [3]: 43.0 ± 9.6 cells/ section; intercontraction interval (ICI) ([1]; 100 nmol): 8.00 ± 1.67 min; intercontraction interval (ICI) ([1]; 300 nmol): 9.33 ± 2.50 min; inhibition of radioligand binding or function (more than 100 kinases): little or no inhibition
4 | Cc1nc(N=Nc2ccc(S(=O)(=O)O)cc2S(=O)(=O)O)c(COP(=O)(O)O)c(C=O)c1O [PPADs, pyridoxal-phosphate-6-azophenyl-2′,4′,-disulphonic acid] | – | more than 2 min | 6 | 3.50 ± 1.15 | 6 | –
5 | O=C(O)c1cc(C(=O)O)c(C(=O)N(Cc2cccc(Oc3ccccc3)c2)[C@H]2CCCc3ccccc32)cc1C(=O)O [A-317491] | – | – | – | – | – | CNS permeability [4]: negligible CNS permeability
